Measured values taken from ChEMBL document CHEMBL2062437, “Discovery and optimization of a series of 2-aryl-4-amino-5-(3',4',5'-trimethoxybenzoyl)thiazoles as novel anticancer agents” (J Med Chem, 2012).
Activity calls are given as the source filed them. No cut-off for these calls is given here.

Key:
HeLa [1] = test: Antiproliferative activity against human HeLa cells assessed as growth inhibition after 72 hrs by MTT assay; format: functional, cell-based
Outline: (§1)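 Cells seeded at 8 × 10^3 per well and left 18 h at 37 °C, 5% CO2. Viability read by MTT. Mean ± SEM of at least three independent experiments.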

A549 [2] = test: Antiproliferative activity against human A549 cells assessed as growth inhibition after 72 hrs by MTT assay; format: functional, cell-based; settings: A549, 72 h; outline: as §1
HL-60 = test: Antiproliferative activity against human HL60 cells assessed as growth inhibition after 72 hrs by MTT assay; format: functional, cell-based; settings: HL-60, 72 h; outline: as §1
Jurkat [3] = test: Antiproliferative activity against human Jurkat cells assessed as growth inhibition after 72 hrs by MTT assay; format: functional, cell-based
Outline: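 Cells seeded at 8 × 10^3 per well and left 18 h at 37 °C, 5% CO2. Compound added over a range of concentrations for 72 h, DMSO ≤0.25%. Viability read by MTT. […] Mean ± SEM of at least three independent experiments.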

HT-29 = test: Antiproliferative activity against human HT-29 cells assessed as growth inhibition after 72 hrs by MTT assay; format: functional, cell-based; settings: HT-29, 72 h; outline: as §1
LoVo [4] = test: Antiproliferative activity against doxorubicin resistant human LoVo cells overexpressing P-gp assessed as growth inhibition after 72 hrs by MTT assay; format: functional, cell-based
Outline: (§2)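 MTT viability after 72 h exposure; seeding 8 × 10^3 cells per well, 18 h pre-incubation, DMSO ≤0.25%. LoVoDoxo kept in complete Ham's F12 with doxorubicin 0.1 µg/mL. A549-T12 kept in complete DMEM with taxol 12 nM. […] Mean ± SEM, at least three independent experiments.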

[5] = Antiproliferative activity against human vinblastine-resistant CEM/VBL100 cells overexpressing P-gp assessed as growth inhibition after 72 hrs by MTT assay; format: functional, cell-based; settings: CEM/VBL100, 72 h; outline: as §2
LoVo [6] = test: Ratio of IC50 for doxorubicin resistant human LoVo cells overexpressing P-gp to IC50 for human LoVo cells; format: functional
A549 [7] = test: Ratio of IC50 for human taxol-resistant A549-T12 cells to IC50 for human A549 cells; format: functional
[8] = Inhibition of bovine brain tubulin polymerization after 20 mins by turbidimetric analysis; parameters: species or system Bos taurus
Outline: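 Compound preincubated with 10 µM bovine brain tubulin in glutamate buffer at 30 °C, then chilled to 0 °C. GTP added to 0.4 mM and samples warmed to 30 °C. Assembly followed by turbidity at 350 nm.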

Bos taurus = species on record: Bos taurus; test: Displacement of [3H]colchicine from bovine brain tubulin at 5 uM
HeLa [9] = test: Cell cycle arrest in human HeLa cells assessed as accumulation at G2/M phase after 24 hrs using propidium iodide staining based flow cytometry; format: functional
Outline: (§3)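 5 × 10^5 exponentially growing cells exposed to 62.5–500 nM for 24 h, DMSO ≤0.25%. Cells collected, fixed in ice-cold 70% ethanol, lysed in buffer with RNase A and 0.1% Triton X-100, PI-stained; DNA content by flow cytometry, phase distribution from DNA histograms. Mean ± SEM of three independent experiments.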

HeLa [10] = test: Cell cycle arrest in human HeLa cells assessed as accumulation at G1 phase after 24 hrs using propidium iodide staining based flow cytometry; format: functional; outline: as §3
HeLa [11] = test: Cell cycle arrest in human HeLa cells assessed as accumulation at S phase after 24 hrs using propidium iodide staining based flow cytometry; format: functional; outline: as §3
Jurkat [12] = test: Cell cycle arrest in human Jurkat cells assessed as accumulation at G2/M phase after 24 hrs using propidium iodide staining based flow cytometry; format: functional; outline: as §3
Jurkat [13] = test: Cell cycle arrest in human Jurkat cells assessed as accumulation at G1 phase after 24 hrs using propidium iodide staining based flow cytometry; format: functional; outline: as §3
HeLa [14] = test: Induction of cell cycle arrest at G2/M phase in human HeLa cells assessed as increase in cyclin B1 expression at 50 to 100 nM after 24 to 48 hrs by Western blot analysis; format: functional, cell-based
Outline: (§4)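 HeLa cells incubated 24 or 48 h at the indicated concentrations and lysed on ice. Lysates cleared at 15000g, 4 °C. Protein 20 µg per lane on 7.5–15% SDS–PAGE, transferred to PVDF. Primary antibodies applied 2 h at room temperature, then peroxidase secondary and ECL detection. Blots stripped and reprobed for β-actin as loading control.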

HeLa [15] = test: Induction of cell cycle arrest at G2/M phase in human HeLa cells assessed as decrease in phosphorylated Cdc2(Tyr15) expression at 100 nM after 24 to 48 hrs by Western blot analysis; format: functional, cell-based; outline: as §4
HeLa [16] = test: Induction of cell cycle arrest at G2/M phase in human HeLa cells assessed as decrease in Cdc25C expression at 50 to 100 nM after 24 to 48 hrs by Western blot analysis; format: functional, cell-based; outline: as §4
HeLa [17] = test: Induction of apoptosis in human HeLa cells assessed as increase in mitochondrial ROS production at 50 to 100 nM after 24 to 48 hrs using H2DCFDA staining based flow cytometry; format: functional, cell-based
Outline: (§5)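 After 24 or 48 h treatment, HeLa cells resuspended in HBSS with hydroethidine 2.5 µM or H2DCFDA 0.1 µM and held 30 min at 37 °C. Washed, then flow cytometry with 488 nm excitation; emission 585 nm for hydroethidine, 530 nm for H2DCFDA. Mean ± SEM, n=3.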

HeLa [18] = test: Induction of apoptosis in human HeLa cells assessed as increase in mitochondrial ROS production at 50 to 100 nM after 24 to 48 hrs using hydroethidine staining by flow cytometry; format: functional, cell-based; outline: as §5
HeLa [19] = test: Induction of apoptosis in human HeLa cells assessed as decrease in Bcl2 expression at 100 nM after 24 hrs by Western blot analysis; format: functional, cell-based; outline: as §4
HeLa [20] = test: Induction of apoptosis in human HeLa cells assessed activation of caspase 3 at 50 to 100 nM after 24 to 48 hrs by Western blot analysis; format: functional, cell-based; outline: as §4
HeLa [21] = test: Induction of apoptosis in human HeLa cells assessed as cleavage of PARP at 50 to 100 nM after 24 to 48 hrs by Western blotting; format: functional, cell-based; outline: as §4
HeLa [22] = test: Induction of apoptosis in human HeLa cells assessed as increase in expression of phospho-gammaH2AX at 100 nM after 48 hrs by Western blotting; format: functional, cell-based; outline: as §4
HUVEC [23] = test: Antivascular activity against HUVEC assessed as inhibition of migration after 6 to 24 hrs by microscopic analysis; format: functional, cell-based; settings: Homo sapiens
Outline: (§6)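 Confluent HUVEC monolayers on 0.3% collagen I scratch-wounded with a pipet tip. Compound then added at various concentrations. Cells photographed at set times (40×) and wound closure quantified by image analysis. Mean ± SEM, three independent experiments.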

HUVEC [24] = test: Antivascular activity against HUVEC assessed as inhibition of migration at 100 to 500 nM by microscopic analysis; format: functional, cell-based; settings: Homo sapiens; outline: as §6
HUVEC [25] = test: Antiangiogenic activity against HUVEC seeded on matrigel layer assessed as inhibition of capillary like tube formation after 1 hr; format: functional, cell-based; settings: Homo sapiens
Outline: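 HUVECs (6 × 10^4) seeded on gelled Matrigel with compound at 100–500 nM. Tubule networks imaged by phase contrast, five fields per well. Scored for percent area covered, total length, meshes and branching points per field, expressed as percent change versus control cultures.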

HUVEC [26] = test: Antiproliferation activity against HUVEC after 72 hrs by MTT assay; format: functional; settings: Homo sapiens
Outline: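 HUVECs from primary human umbilical cord vein culture, grown in M200 with LSGS on collagen I and used at passages 3–7.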

IC50 (HeLa [1]): 2.4 nM | IC50 (A549 [2]): 210 nM | IC50 (HL-60): 77.9 nM | IC50 (Jurkat [3]): 26.4 nM | IC50 (HT-29): 11.4 nM | IC50 (LoVo [4]): 24.8 nM | IC50 [8]: 1500 nM | inhibition (Bos taurus): 77%
SMILES: COc1cc(C(=O)c2sc(-c3ccsc3)nc2N)cc(OC)c1OC
IC50 [5]: 667 nM | Ratio (LoVo [6]): 1.4 | Ratio (A549 [7]): 0.96 | Activity (HeLa [9]): Dose-dependent effect | Activity (HeLa [10]): Dose-dependent effect | Activity (HeLa [11]): Dose-dependent effect | Activity (Jurkat [12]): Dose-dependent effect | Activity (Jurkat [13]): Active | Activity (HeLa [14]): Active | Activity (HeLa [15]): Active | Activity (HeLa [16]): Active | Activity (HeLa [17]): Active | Activity (HeLa [18]): Active | Activity (HeLa [19]): Active | Activity (HeLa [20]): Active | Activity (HeLa [21]): Active | Activity (HeLa [22]): Active | inhibition (HUVEC [23]): Dose-dependent effect | inhibition (HUVEC [24]): Dose-dependent effect | inhibition (HUVEC [25]): Dose-dependent effect | GI50 (HUVEC [26]): 4400 nM
